ChEMBL document CHEMBL1137746, “New insights into the antioxidant activity of hydroxycinnamic acids: Synthesis and physicochemical characterization of novel halogenated derivatives” (Eur J Med Chem, 2009)

What was measured:
[1] = DPPH radical scavenging activity assessed as Trolox equivalent antioxidant capacity at 50 uM after 40 mins; assay type: functional
Summary of the method: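 DPPH in ethanol; decrease in absorbance at 517 nm measured. Blank was ethanol; control was DPPH solution in ethanol. Triplicate. Trolox used as reference; TE = (A_control − A_test)/(A_control − A_trolox), A_control being DPPH solution without sample.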

[2] = Octanol-water partition coefficient, log P of the compound
[3] = ABTS radical scavenging activity assessed as Trolox equivalent antioxidant capacity at 50 uM by spectrophotometric analysis; assay type: physicochemical
Summary of the method: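 ABTS•+ generated from 7 mM ABTS in water with 2.45 mM potassium persulfate, kept dark at room temperature 12–16 h. Ethanolic compound solutions added to 180 µL radical solution; absorbance followed over 20 min. Blank control set as 100% radical. Triplicate. TE = (A_control − A_test)/(A_control − A_trolox); Trolox reference.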

SMILES | logP [2] | Activity [3] | Activity [1]
CCOC(=O)/C=C/c1cc(O)c(O)c(Br)c1 | 2.58 | 2.527 | 0.938
O=C(O)/C=C/c1cc(O)c(O)c(Br)c1 | 1.98 | 2.496 | 1.01
CCOC(=O)/C=C/c1cc(Br)c(O)c(OC)c1 | 2.85 | 2.558 | 0.558
COc1cc(/C=C/C(=O)O)ccc1O [FERULATE] | 1.42 | 2.534 | 0.781
COc1cc(/C=C/C(=O)O)cc(OC)c1O [SINAPINATE] | – | 2.538 | 0.862

The next lines start with results.

logP [2] | Activity [3] | SMILES | Activity [1]
2.25 | 2.554 | COc1cc(/C=C/C(=O)O)cc(Br)c1O | 0.808
– | 2.538 | O=C(O)/C=C/c1ccc(O)c(O)c1 [CAFFEIC ACID] | 0.978
1.75 | 2.558 | CCOC(=O)/C=C/c1ccc(O)c(O)c1 [ETHYL CAFFEATE] | 0.877
2.02 | 2.538 | CCOC(=O)/C=C/c1ccc(O)c(OC)c1 [ETHYL FERULATE] | 0.593
